High-throughput results as filed in PubChem.
HUVEC prolif 384: inhibitors of HUVEC proliferation, primary screen, cell-based, 384-well; viability, % at 10 µM (by protocol); hit rate 1.1% among 86,000; CellTiter-Glo luminescence, 72 h; active compounds read low;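 active = viability at or below 30%; inactive = viability above 30%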;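 note: 100% = median luminescence of DMSO-only cell control wells on each plate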
Jurkat tox 60K: cytotoxicity toward Jurkat T cells, primary screen, cytotoxicity control, cell-based, Jurkat E6.1, 60K MLSMR library; Jurkat E6.1 viability, ATP luminescence, 48 h; inhibition, % at 4 µM; hit rate 1.2% among 56,000; AID 463, 2006;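 active = inhibition above the mean inhibition of all tested compounds plus 3 SD, cut at about 28% in these data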
H69AR growth 86K: proliferation blockers of H69AR lung cancer cells, primary screen, cell-based, human, 86K library | H69AR lung tumor viability, ATP luminescence, 72 h; active compounds read low | viability, % at 10 µM | hit rate 6% among 85,000;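 active = viability at or below 40%; inactive = viability above 40%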;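 note: multidrug resistant small cell line overexpressing MRP-1 efflux transporter; 100% = mean luminescence of untreated control wells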
MT1-MMP txn act: MT1-MMP promoter reporter activation – cell-based, luciferase luminescence, primary screen. activation factor at 10 µM. hit rate 0.16% among 86,000. HT1080 MT1-MMP promoter luciferase reporter, overnight; active compounds read high. AID 750, 2007;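 active = activation factor of at least 2 for MT1-MMP transcription at 10 µM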
Lung fibro prol: antiproliferative effect on LL 47 fibroblasts – human, LL 47 cells, CellTiter-Glo luminescence, primary screen | viability, % at 10 µM | hit rate 1.1% among 85,000 | LL 47 human lung fibroblast viability, ATP luminescence; active compounds read low;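 active = viability at or below 50% in the single dose screen; inactive = viability above 50%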;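 note: compound exposure lasted 72 h before the ATP readout; 100% = median luminescence of untreated cell-only wells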
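Assay system: human lung fibroblast line LL 47, low passage. Input: 1,150 fibroblasts seeded per well. Times: overnight cell rest, 72 h compound treatment at 37 °C. Evaluation: % viability of median cell-only signal. Technique: luminescent ATP detection, CellTiter-Glo. Control set: cell-only wells, no compound.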
Pyk2 oligo antag: antagonists of Pyk2 self-association, primary screen, Q293 cells, FERM NanoBiT luminescence, HTS. z-score (the deposit names both 25 µM and 10 µM). active compounds read low. hit rate 0.83% among 99,000;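 active = Z-score of -3 or lower, scaled per plate to the spread of control and sample wells; inactive = z-score above -3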;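 note: negative z-score means lost luminescence so less FERM oligomerization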
Target sequence (Q14289 whole entry, looked up): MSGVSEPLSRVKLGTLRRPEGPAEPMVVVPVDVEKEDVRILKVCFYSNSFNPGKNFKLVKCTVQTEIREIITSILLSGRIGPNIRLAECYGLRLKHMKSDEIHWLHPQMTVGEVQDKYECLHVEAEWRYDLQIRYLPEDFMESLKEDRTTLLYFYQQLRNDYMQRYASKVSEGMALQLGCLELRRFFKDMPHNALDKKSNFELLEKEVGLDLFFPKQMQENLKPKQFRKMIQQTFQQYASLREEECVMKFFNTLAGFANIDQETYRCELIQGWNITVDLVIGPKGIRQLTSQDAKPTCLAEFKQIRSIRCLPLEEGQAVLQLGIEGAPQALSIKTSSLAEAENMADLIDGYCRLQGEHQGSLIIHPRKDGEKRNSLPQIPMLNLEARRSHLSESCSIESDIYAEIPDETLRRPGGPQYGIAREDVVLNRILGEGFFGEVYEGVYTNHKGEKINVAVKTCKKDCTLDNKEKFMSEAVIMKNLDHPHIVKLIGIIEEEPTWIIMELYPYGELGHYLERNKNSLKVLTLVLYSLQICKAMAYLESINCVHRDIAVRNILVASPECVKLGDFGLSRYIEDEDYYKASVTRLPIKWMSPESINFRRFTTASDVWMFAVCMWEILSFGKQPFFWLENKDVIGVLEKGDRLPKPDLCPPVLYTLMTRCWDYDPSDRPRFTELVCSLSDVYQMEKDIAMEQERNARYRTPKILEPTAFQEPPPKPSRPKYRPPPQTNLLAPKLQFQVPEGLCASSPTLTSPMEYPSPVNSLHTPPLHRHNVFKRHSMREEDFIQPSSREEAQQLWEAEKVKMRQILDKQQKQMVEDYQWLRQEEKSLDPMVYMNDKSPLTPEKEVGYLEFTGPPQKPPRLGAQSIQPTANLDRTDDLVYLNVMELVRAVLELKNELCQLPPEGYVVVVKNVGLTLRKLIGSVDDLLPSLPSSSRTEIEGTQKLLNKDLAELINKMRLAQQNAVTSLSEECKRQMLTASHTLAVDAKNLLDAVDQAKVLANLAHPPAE
* hit, by the source's call. A selection: hits, their analogues and other compounds. The true share with any hit is near 5.9%.

What do the screens show for `Cc1cc(C)c2nc(SCC(=O)N3CC(=O)Nc4ccccc43)c(C#N)cc2c1`?
HUVEC prolif 384: 43; H69AR growth 86K: 24*; MT1-MMP txn act: 0.8; Lung fibro prol: 63; Pyk2 oligo antag: -1.2

What do the screens show for `c1ccc(-c2nc(CSc3n[nH]c(-c4cccs4)n3)cs2)cc1`?
HUVEC prolif 384: 90; H69AR growth 86K: 82; MT1-MMP txn act: 1.1; Lung fibro prol: 101; Pyk2 oligo antag: 0.13

How did CC1CCN(C(=O)CCc2ccc(S(=O)(=O)NC(C)C)cc2)CC1 do in these assays?
HUVEC prolif 384: 107; H69AR growth 86K: 89; MT1-MMP txn act: 1.1; Lung fibro prol: 106; Pyk2 oligo antag: 0.36

Results for COc1ccccc1NS(=O)(=O)c1ccc(NC(C)=O)cc1 ?
HUVEC prolif 384: 96; Jurkat tox 60K: -3; H69AR growth 86K: 95; MT1-MMP txn act: 1.1; Lung fibro prol: 105; Pyk2 oligo antag: 0.14

How did CC(=O)N1CCC(=NNS(=O)(=O)c2cccc([N+](=O)[O-])c2)CC1 do in these assays?
Pyk2 oligo antag: 1.4

What do the screens show for `CC1=CC(C)=Nc2ccc(C)cc2N1`?
HUVEC prolif 384: 97; Jurkat tox 60K: 0; H69AR growth 86K: 18*; MT1-MMP txn act: 1.8; Lung fibro prol: 100; Pyk2 oligo antag: 0.67

How did COc1ccc(CNC(=O)C2CC(c3ccc(OC)cc3)=NO2)cc1 (centres undefined) do in these assays?
HUVEC prolif 384: 75; Jurkat tox 60K: 4; H69AR growth 86K: 92; MT1-MMP txn act: 1.2; Lung fibro prol: 90; Pyk2 oligo antag: 1.6

Results for O=c1c2ccccc2n(Cc2ccc(Cl)cc2)c(=O)n1Cc1ccco1 ?
HUVEC prolif 384: 63; Jurkat tox 60K: -4; H69AR growth 86K: 70; MT1-MMP txn act: 1; Lung fibro prol: 89; Pyk2 oligo antag: -2.1

Results for COC(=O)c1c(C)oc2c1cc(NS(=O)(=O)c1cccs1)c1ccccc12 ?
HUVEC prolif 384: 53; H69AR growth 86K: 20*; MT1-MMP txn act: 1.6; Lung fibro prol: 86; Pyk2 oligo antag: -0.93

What do the screens show for `NC(=O)c1cc(S(=O)(=O)NC2CCCCC2)co1`?
HUVEC prolif 384: 98; Jurkat tox 60K: -1; H69AR growth 86K: 101; MT1-MMP txn act: 1.3; Lung fibro prol: 98; Pyk2 oligo antag: 0.57

Results for CC(=O)N1CC=CC1(CC(C)C)C(=O)NCc1ccccn1 (centres undefined) ?
MT1-MMP txn act: 1

Results for CCc1ccc(Nc2cc(=O)n(C3CCCCC3)c(=O)[nH]2)cc1 ?
HUVEC prolif 384: 69; Jurkat tox 60K: 0; H69AR growth 86K: 16*; MT1-MMP txn act: 1.5; Lung fibro prol: 85; Pyk2 oligo antag: -0.74

How did CCOC(=O)C1=C(O)/C(=C/c2ccc(CNC(=O)C(=O)Nc3ccc(C)cc3)o2)N=C1C do in these assays?
HUVEC prolif 384: 2.3*; H69AR growth 86K: 36*; MT1-MMP txn act: 1.1; Lung fibro prol: 7.4*; Pyk2 oligo antag: -0.71

Results for COc1ccccc1-c1nnc2sc(-c3cc4ccccc4o3)nn12 ?
HUVEC prolif 384: 49; Jurkat tox 60K: 87*; H69AR growth 86K: 31*; MT1-MMP txn act: 0.7; Lung fibro prol: 49*; Pyk2 oligo antag: -0.51

Results for O=C1C=C(Nc2ccccc2O)c2ccccc2C1=O ?
HUVEC prolif 384: 4.7*; H69AR growth 86K: 7.9*; MT1-MMP txn act: 1; Lung fibro prol: 13*; Pyk2 oligo antag: -2.3

What do the screens show for `CCN(CC)S(=O)(=O)c1ccc(-c2nnc(SCC(=O)Nc3ccc4c(c3)OCO4)o2)cc1`?
HUVEC prolif 384: 64; Jurkat tox 60K: 4; H69AR growth 86K: 32*; MT1-MMP txn act: 1.2; Lung fibro prol: 96; Pyk2 oligo antag: 1.8

How did Cc1csc(NC(=O)c2c(O)c3c(n(CC(C)C)c2=O)CCCC3)n1 do in these assays?
HUVEC prolif 384: 119; Jurkat tox 60K: 9; H69AR growth 86K: 33*; MT1-MMP txn act: 0.9; Lung fibro prol: 91; Pyk2 oligo antag: -0.55

How did CC(C)c1cc(C(=O)Nc2cc(Cl)ccc2O)no1 do in these assays?
HUVEC prolif 384: 112; Jurkat tox 60K: 54*; H69AR growth 86K: 72; MT1-MMP txn act: 1.7; Lung fibro prol: 99; Pyk2 oligo antag: -1.9

What do the screens show for `COc1ccccc1-c1nnc(Sc2nc([N+](=O)[O-])nn2C)o1`?
HUVEC prolif 384: 59; H69AR growth 86K: 2.8*; MT1-MMP txn act: 0.9; Lung fibro prol: 64; Pyk2 oligo antag: -0.84

How did COc1ccc(C(=O)CSc2nnc(Cc3ccccc3)o2)cc1 do in these assays?
HUVEC prolif 384: 109; Jurkat tox 60K: 4; H69AR growth 86K: 90; MT1-MMP txn act: 1.1; Lung fibro prol: 98; Pyk2 oligo antag: 0.11

How did FC(F)(F)c1cc(C(F)(F)F)c2ccc(N/N=C/c3ccccc3)nc2n1 do in these assays?
Pyk2 oligo antag: 0.21

What do the screens show for `C[C@H]1C2=C3[C@@H](C[C@H]4C(=O)N(c5ccccc5)C(=O)[C@H]4[C@H]3[C@@]3(Cc4ccccc4)C(=NCCc4c[nH]c5ccccc45)OC(=O)N3C2=O)[C@H]2C(=O)N(c3ccccc3)C(=O)[C@H]21`?
MT1-MMP txn act: 1.2

What do the screens show for `Cc1ccc(CS(=O)(=O)CCC(=O)NCc2cccs2)cc1`?
HUVEC prolif 384: 101; Jurkat tox 60K: 3; H69AR growth 86K: 94; MT1-MMP txn act: 1.1; Lung fibro prol: 101; Pyk2 oligo antag: 0.63

Results for CCn1c2ccccc2c2cc(NS(=O)(=O)c3ccccc3C)ccc21 ?
Pyk2 oligo antag: -0.54

How did CCCCn1c(CNC(=O)CCC)nc2ccccc21 do in these assays?
HUVEC prolif 384: 102; Jurkat tox 60K: -6; H69AR growth 86K: 103; MT1-MMP txn act: 1.1; Lung fibro prol: 107

How did C=CCn1c(SCc2c(C)noc2C)nc2sc3c(c2c1=O)CCCC3 do in these assays?
HUVEC prolif 384: 55; H69AR growth 86K: 28*; MT1-MMP txn act: 1; Lung fibro prol: 89; Pyk2 oligo antag: 0.52

Results for Nn1c(SCC(=O)NC(=O)NCc2ccco2)nnc1-c1ccc(OC(F)F)cc1 ?
Pyk2 oligo antag: 0.51

Results for CC(C)c1ccc(-c2nc(N3CCCC3)nc3n[nH]c(N)c23)cc1 ?
HUVEC prolif 384: 57; H69AR growth 86K: 11*; MT1-MMP txn act: 1.1; Lung fibro prol: 75; Pyk2 oligo antag: -0.93

What do the screens show for `O=C(Cc1ccccc1)Nc1ccc2oc(-c3cccnc3)nc2c1`?
HUVEC prolif 384: 93; Jurkat tox 60K: 4; H69AR growth 86K: 85; MT1-MMP txn act: 1.2; Lung fibro prol: 106; Pyk2 oligo antag: 0.76

How did c1cncc(-c2nc(NCc3ccco3)c3ccccc3n2)c1 do in these assays?
HUVEC prolif 384: 94; Jurkat tox 60K: -4; H69AR growth 86K: 59; MT1-MMP txn act: 1.3; Lung fibro prol: 90; Pyk2 oligo antag: -0.08

What do the screens show for `CC(C)Cn1c(=O)c(C(=O)Nc2ccncc2)c(O)c2ccccc21`?
HUVEC prolif 384: 62; Jurkat tox 60K: 2; H69AR growth 86K: 9.8*; MT1-MMP txn act: 0.9; Lung fibro prol: 65
